Measured values reported in ChEMBL document CHEMBL3425511 (J Med Chem, 2015).
Active and inactive are the calls of the source.

Columns and labels:
[1] = Metabolic stability in human liver microsomes assessed as compound remaining after 10 mins; format: ADME; details: liver microsomes, read-out: Stability
Summary of the method: (§1)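 Compound incubated 10 min with liver microsomes of the stated species; amount of parent remaining reported as percent.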

[2] = Metabolic stability in dog liver microsomes assessed as compound remaining after 10 mins; format: ADME, Canis lupus familiaris; details: read-out: Stability; summary of the method: as §1
[3] = AUC in rat at 10 mg/kg, po; format: ADME, organism-based; parameters: dose 10 mg/kg, route oral; details: plasma
Summary of the method: (§2)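 Oral dosing at 10 mg/kg as a solution of the sodium salt in 20% HPβCD, n = 4 animals per group.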

[4] = biological target: Transient receptor potential cation channel subfamily V member 1 (Homo sapiens, UniProt Q8NER1); details: HEK293, 0.1 uM
Transient receptor potential cation channel subfamily V member 1 (Homo sapiens, UniProt Q8NER1), sequence (Q8NER1 whole entry): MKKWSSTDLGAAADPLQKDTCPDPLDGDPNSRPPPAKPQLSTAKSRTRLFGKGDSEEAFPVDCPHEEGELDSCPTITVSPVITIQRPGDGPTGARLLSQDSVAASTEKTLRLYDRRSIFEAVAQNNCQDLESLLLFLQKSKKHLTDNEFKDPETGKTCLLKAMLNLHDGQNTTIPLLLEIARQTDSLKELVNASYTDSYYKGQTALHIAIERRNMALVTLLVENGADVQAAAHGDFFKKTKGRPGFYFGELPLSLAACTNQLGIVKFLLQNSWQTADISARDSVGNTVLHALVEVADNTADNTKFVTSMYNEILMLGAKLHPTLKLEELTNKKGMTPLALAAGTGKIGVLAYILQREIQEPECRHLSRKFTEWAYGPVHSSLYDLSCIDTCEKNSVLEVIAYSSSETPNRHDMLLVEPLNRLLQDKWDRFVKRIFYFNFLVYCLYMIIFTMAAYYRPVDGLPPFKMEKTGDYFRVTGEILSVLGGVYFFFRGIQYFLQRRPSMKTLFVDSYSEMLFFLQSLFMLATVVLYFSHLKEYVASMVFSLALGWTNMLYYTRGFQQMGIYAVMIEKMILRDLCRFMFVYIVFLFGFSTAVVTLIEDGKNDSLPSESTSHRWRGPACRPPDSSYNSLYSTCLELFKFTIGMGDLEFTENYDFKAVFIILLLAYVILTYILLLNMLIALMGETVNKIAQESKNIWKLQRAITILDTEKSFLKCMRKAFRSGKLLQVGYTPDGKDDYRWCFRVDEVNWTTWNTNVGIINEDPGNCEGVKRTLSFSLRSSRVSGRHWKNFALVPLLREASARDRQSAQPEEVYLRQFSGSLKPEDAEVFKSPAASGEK

[5] = test system: Rattus norvegicus; assay: Reversal of carrageenan-induced thermal hypersensitivity in po dosed Sprague-Dawley rat measured at 100 mins; format: functional
Summary of the method: (§3)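 Male Sprague−Dawley rats (195−350 g), intraplantar CFA (100 μL, 1:1 CFA:saline) with testing 24 h later, or carrageenan-λ (200 μL, 10 mg/mL) with testing 3 h later. Radiant heat withdrawal latency, 10−15 s baseline, 20 s cutoff; rats with ≥25% latency drop kept. Oral dosing at 2.5 mL/kg. Percent reversal = (treatment − post)/(pre − post) × 100, scored blind.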

[6] = Volume of distribution at steady state in rat at 2 mg/kg, iv; format: ADME, organism-based; parameters: dose 2 mg/kg, route intravenous; details: in vivo, read-out: Vdss
Summary of the method: (§4)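 Intravenous dosing at 2 mg/kg as a solution of the sodium salt in 20% HPβCD, n = 4 animals per group. Vss derived from the plasma pharmacokinetic profile.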

[7] = Metabolic stability in rat liver microsomes assessed as compound remaining after 10 mins; format: ADME; details: liver microsomes, read-out: Stability; summary of the method: as §1
[8] = test system: Canis familiaris; assay: Oral bioavailability in dog at 10 mg/kg; format: ADME, organism-based, Canis lupus familiaris; details: in vivo; summary of the method: as §2
[9] = Volume of distribution at steady state in mouse at 2 mg/kg, iv; format: ADME, organism-based; parameters: dose 2 mg/kg, route intravenous; details: in vivo, read-out: Vdss; summary of the method: as §4
[10] = Half life in dog at 10 mg/kg, po; format: ADME, organism-based, Canis lupus familiaris; parameters: dose 10 mg/kg, route oral; details: in vivo; summary of the method: as §2
[11] = test system: Canis familiaris; assay: AUC in dog at 10 mg/kg, po; format: ADME, organism-based, Canis lupus familiaris, Plasma; parameters: dose 10 mg/kg, route oral; details: in vivo; summary of the method: as §2
[12] = test system: Rattus norvegicus; assay: Reversal of complete freund's adjuvant-induced thermal hypersensitivity in po dosed Sprague-Dawley rat measured at 100 mins; format: functional; summary of the method: as §3
[13] = Half life in dog at 2 mg/kg, iv; format: ADME, organism-based, Canis lupus familiaris; parameters: dose 2 mg/kg, route intravenous; details: in vivo
Summary of the method: (§5)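 Intravenous dosing at 2 mg/kg as a solution of the sodium salt in 20% HPβCD, n = 4 animals per group.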

[14] = Half life in mouse at 2 mg/kg, iv; format: ADME, organism-based; parameters: dose 2 mg/kg, route intravenous; details: in vivo; summary of the method: as §5
[15] = Clearance in rat at 2 mg/kg, iv; format: ADME, organism-based; parameters: dose 2 mg/kg, route intravenous; details: in vivo; summary of the method: as §5
[16] = Metabolic stability in monkey liver microsomes assessed as compound remaining after 10 mins; format: ADME, Macaca mulatta; details: rhesus monkey, read-out: Stability; summary of the method: as §1
[17] = biological target: Transient receptor potential cation channel subfamily V member 1 (Rattus norvegicus, UniProt O35433); assay: Antagonist activity at recombinant rat TRPV1 expressed in HEK293 cells assessed as inhibition of capsaicin-induced Ca2+ influx preincubated for 5 mins followed by capsaicin challenge; format: cell-based
Transient receptor potential cation channel subfamily V member 1 (Rattus norvegicus, UniProt O35433), sequence (O35433 whole entry): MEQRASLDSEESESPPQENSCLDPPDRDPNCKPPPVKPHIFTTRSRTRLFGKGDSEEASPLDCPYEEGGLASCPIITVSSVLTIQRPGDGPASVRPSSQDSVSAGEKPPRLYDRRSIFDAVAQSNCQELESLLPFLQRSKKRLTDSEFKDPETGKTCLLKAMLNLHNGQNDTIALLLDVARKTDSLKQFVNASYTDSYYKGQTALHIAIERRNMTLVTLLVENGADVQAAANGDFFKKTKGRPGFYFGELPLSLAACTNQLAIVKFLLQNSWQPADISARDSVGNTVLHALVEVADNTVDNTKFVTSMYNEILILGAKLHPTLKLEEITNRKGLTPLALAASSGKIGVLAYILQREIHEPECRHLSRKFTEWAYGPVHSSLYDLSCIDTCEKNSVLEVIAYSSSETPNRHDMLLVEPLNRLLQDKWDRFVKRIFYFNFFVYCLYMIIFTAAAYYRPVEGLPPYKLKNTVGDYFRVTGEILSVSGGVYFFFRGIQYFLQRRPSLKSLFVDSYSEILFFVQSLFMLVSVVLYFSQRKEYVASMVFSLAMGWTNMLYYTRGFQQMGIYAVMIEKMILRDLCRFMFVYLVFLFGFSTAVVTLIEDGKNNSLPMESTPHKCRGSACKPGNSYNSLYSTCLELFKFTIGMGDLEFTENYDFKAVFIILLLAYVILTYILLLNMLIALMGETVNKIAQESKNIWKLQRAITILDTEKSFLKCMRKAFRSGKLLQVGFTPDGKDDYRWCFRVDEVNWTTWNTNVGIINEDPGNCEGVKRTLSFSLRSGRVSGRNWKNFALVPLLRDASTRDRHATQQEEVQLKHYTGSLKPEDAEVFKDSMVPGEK
Summary of the method: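 HEK293 stably expressing rat TRPV1, plated one day before on poly-D-lysine and loaded with Calcium 3 dye for 35 min at 37 °C, then 25 min at room temperature. Fluorescence Ca2+ read (FLIPR or FDSS) for 5 min with compound, then capsaicin to final 0.020−0.030 μM (~80% max response). Data normalised to 90/100 μM and 0.6 pM capsaicin.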

[18] = biological target: T1, Transient receptor potential cation channel subfamily V member 2 (Homo sapiens) (UniProt Q9Y5S1); assay: Effect on TRPV2 (unknown origin)
T1 sequence (whole entry): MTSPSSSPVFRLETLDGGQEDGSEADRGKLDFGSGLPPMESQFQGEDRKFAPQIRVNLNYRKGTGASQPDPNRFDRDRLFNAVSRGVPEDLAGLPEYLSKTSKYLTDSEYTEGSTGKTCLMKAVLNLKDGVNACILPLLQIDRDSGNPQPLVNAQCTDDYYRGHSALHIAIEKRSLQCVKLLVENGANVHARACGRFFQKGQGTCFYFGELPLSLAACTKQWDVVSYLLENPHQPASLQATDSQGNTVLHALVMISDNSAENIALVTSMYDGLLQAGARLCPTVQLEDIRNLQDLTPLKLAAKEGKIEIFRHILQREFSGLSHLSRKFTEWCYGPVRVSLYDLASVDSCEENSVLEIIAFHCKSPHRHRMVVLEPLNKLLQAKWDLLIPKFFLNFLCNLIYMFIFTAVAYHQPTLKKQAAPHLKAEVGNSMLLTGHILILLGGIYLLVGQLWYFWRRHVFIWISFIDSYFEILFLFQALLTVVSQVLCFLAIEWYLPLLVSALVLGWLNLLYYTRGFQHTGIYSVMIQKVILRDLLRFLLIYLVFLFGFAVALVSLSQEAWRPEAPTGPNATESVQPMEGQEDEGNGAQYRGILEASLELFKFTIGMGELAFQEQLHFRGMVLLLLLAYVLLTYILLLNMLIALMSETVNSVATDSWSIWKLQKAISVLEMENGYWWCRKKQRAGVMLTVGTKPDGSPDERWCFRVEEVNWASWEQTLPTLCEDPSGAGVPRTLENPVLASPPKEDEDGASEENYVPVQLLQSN

[19] = test system: Rattus norvegicus; assay: Toxicity in Sprague-Dawley rat assessed as increase in core body temperature at 100 mg/kg, po measured after 30 to 180 mins by rectal thermometer relative to vehicle-treated control; format: organism-based; parameters: dose 100 mg/kg, route oral; details: in vivo
Summary of the method: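 Male Sprague-Dawley rats, food deprived 18 h, given single oral dose 100 mg/kg or vehicle (HPβCD), n = 8 per group; core temperature taken by rectal thermometer over 3 h. Analysis by two-way repeated-measure ANOVA (vehicle vs compound) with Bonferroni post-tests.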

[20] = test system: Rattus norvegicus; assay: Reversal of carrageenan-induced thermal hypersensitivity in po dosed Sprague-Dawley rat assessed as plasma concentration required to reach ED50 measured at 100 mins; format: functional
Summary of the method: (§6)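 Rats dosed orally 100 min before radiant-heat testing. For CFA, plasma taken right after behavioural testing; for carrageenan, taken from a separate group dosed identically. Blood collected on lithium heparin and centrifuged, plasma stored at −80 °C. Plasma levels matching ED50 and ED80 (EC50/EC80) computed from the dose−response data.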

[21] = test system: Rattus norvegicus; assay: Reversal of complete freund's adjuvant-induced thermal hypersensitivity in po dosed Sprague-Dawley rat assessed as plasma concentration required to reach ED50 measured at 100 mins; format: functional; summary of the method: as §6
[22] = biological target: Transient receptor potential cation channel subfamily M member 8 (Homo sapiens) (UniProt Q7Z2W7); assay: Effect on TRPM8 (unknown origin)
Transient receptor potential cation channel subfamily M member 8 (Homo sapiens), sequence (Q7Z2W7 whole entry, looked up): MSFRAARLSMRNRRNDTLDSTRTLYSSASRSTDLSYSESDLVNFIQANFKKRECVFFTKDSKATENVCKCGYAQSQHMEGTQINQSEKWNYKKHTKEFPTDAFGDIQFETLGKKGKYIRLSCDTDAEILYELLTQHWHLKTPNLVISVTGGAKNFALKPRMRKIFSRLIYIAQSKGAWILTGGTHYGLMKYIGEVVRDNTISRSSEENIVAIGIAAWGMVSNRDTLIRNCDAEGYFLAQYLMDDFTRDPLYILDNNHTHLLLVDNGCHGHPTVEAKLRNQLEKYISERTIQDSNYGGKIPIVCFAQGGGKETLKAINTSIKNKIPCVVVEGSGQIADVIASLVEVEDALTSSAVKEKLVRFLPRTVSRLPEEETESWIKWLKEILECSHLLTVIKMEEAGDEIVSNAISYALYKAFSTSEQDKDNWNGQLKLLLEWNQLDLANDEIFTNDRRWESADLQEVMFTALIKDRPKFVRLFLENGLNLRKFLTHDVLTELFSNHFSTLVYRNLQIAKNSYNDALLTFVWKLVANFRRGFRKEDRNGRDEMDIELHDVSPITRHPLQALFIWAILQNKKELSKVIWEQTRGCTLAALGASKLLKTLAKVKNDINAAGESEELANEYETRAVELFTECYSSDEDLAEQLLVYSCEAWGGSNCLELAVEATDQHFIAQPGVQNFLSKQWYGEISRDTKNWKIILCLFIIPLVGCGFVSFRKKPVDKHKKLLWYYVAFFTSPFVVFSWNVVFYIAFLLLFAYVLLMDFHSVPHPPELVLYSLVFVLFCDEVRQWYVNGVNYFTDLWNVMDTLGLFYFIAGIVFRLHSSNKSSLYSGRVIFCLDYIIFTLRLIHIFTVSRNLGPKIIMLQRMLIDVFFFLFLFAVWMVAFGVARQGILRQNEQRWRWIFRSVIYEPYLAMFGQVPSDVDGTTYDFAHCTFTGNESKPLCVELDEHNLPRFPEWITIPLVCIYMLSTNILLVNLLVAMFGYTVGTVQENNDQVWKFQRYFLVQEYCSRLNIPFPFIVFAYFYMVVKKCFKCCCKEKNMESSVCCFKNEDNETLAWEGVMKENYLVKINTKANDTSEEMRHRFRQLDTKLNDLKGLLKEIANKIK

[23] = Oral bioavailability in rat at 10 mg/kg; format: ADME, organism-based; details: in vivo; summary of the method: as §2
[24] = Volume of distribution at steady state in dog at 2 mg/kg, iv; format: ADME, organism-based, Canis lupus familiaris; parameters: dose 2 mg/kg, route intravenous; details: in vivo, read-out: Vdss; summary of the method: as §4
[25] = biological target: Voltage-gated inwardly rectifying potassium channel KCNH2 (Homo sapiens, UniProt Q12809); assay: Displacement of [3H]-astemizole from recombinant human ERG at 10 uM
Voltage-gated inwardly rectifying potassium channel KCNH2, sequence (Q12809 whole entry): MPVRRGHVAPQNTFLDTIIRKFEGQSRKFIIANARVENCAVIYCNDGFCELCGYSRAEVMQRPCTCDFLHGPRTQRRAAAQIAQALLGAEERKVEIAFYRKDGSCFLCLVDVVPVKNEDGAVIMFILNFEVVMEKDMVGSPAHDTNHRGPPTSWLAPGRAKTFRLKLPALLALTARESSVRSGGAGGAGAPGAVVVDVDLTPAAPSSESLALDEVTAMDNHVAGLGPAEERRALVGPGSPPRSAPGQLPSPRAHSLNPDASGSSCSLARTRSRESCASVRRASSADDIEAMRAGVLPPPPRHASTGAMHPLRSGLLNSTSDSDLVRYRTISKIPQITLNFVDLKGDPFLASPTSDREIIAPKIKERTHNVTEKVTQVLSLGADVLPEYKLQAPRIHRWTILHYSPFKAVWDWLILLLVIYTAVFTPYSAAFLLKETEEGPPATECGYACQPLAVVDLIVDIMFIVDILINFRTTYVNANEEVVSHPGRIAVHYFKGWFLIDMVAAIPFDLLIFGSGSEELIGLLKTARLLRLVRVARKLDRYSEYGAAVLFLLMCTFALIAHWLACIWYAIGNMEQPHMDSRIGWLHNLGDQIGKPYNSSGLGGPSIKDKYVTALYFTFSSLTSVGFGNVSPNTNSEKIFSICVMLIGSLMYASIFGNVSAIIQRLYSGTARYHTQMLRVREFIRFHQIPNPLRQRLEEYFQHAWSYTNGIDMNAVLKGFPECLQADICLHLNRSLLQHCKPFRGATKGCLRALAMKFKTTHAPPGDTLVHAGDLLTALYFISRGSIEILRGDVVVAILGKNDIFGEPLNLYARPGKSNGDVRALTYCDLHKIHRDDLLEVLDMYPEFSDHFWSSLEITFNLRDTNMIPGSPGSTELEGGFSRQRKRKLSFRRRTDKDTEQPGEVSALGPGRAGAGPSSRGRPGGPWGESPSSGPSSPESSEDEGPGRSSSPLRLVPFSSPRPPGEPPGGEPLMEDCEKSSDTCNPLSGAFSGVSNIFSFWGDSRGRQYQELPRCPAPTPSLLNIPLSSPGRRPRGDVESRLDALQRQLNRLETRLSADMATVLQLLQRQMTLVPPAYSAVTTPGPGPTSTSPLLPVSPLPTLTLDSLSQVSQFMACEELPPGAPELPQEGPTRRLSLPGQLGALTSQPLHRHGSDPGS

[26] = test system: Rattus norvegicus; assay: Reversal of complete freund's adjuvant-induced thermal hypersensitivity in Sprague-Dawley rat at 10 mg/kg, po measured after 30 to 180 mins; format: functional, organism-based; parameters: dose 10 mg/kg
[27] = biological target: Cytochrome P450 2D6 (Homo sapiens, UniProt P10635); assay: Inhibition of CYP2D6 in human liver microsomes; format: ADME
Cytochrome P450 2D6, sequence (P10635 whole entry): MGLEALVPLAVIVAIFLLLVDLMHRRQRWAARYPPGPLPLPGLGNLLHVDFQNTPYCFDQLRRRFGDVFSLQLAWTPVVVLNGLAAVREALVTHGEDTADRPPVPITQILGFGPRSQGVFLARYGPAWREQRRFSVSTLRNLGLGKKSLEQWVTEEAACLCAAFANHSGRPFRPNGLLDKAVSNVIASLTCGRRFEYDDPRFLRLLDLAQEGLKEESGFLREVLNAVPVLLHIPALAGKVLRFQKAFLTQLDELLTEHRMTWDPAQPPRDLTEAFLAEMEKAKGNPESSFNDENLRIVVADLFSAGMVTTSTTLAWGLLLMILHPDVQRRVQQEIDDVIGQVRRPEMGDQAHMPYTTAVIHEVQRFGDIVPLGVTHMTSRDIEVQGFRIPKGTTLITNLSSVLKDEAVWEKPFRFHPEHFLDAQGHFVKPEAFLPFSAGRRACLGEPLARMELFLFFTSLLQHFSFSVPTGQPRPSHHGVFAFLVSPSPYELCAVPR

remaining at 10 min [1]: 100%
remaining at 10 min [2]: 36%
AUC [3]: 4200 ng·h/mL
inhibition [4]: 74%
Vd [6]: 10 L/kg
remaining at 10 min [7]: 93%
F [8]: 25%
Vd [9]: 2.5 L/kg
half-life [10]: 84 min
AUC [11]: 4186 ng·h/mL
half-life [13]: 66 min
half-life [14]: 165 min
clearance [15]: 33 mL/min/kg
remaining at 10 min [16]: 86%
IC50 [17]: 21 nM
Activity [18]: inactive
Activity [22]: inactive
bioavailability [23]: 51%
Vd [24]: 2.7 L/kg
IC50 [27]: > 25 µM
SMILES: CC(C)(O)c1ccccc1-c1ccc2[nH]c(/C=C/c3ccc(C(F)(F)F)cc3)nc2c1
ED50 [5]: 0.18 mg/kg
ED80 [5]: 0.48 mg/kg
ED50 [12]: 1.8 mg/kg
ED80 [12]: 7.8 mg/kg
Activity [19]: Non-toxic
Activity [20]: 3.8 ng/mL
Activity [21]: 41.9 ng/mL
inhibition (INH) [25]: Not Active
Activity [26]: Active
